WT yeast gro inh = growth inhibition of WT yeast, mitochondrial fusion screen | inhibition, % at 10 µM | AID 1362 | 190,000 tested, 2.1% active | mitochondrial fusion phenotypic screen, WT strain; in the data active = inhibition above about 58%; tested in S. cerevisiae
Ins promoter up = MIN6 insulin promoter up-regulation; MIN6 insulin promoter-GFP reporter, high-content imaging; stronger effect = higher value; z-score at 5 µM; 190,000 tested, 0.3% active; AID 1625;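 active = z-score above 3 at 5 µM with at least 500 cells counted in the well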
Cl transport mod = KCC2 (human) Cl- transport modulation; B-score of Tl+ flux slope (higher = more flux/activation; lower = inhibition) at 10 µM; KCC2 cells, thallium flux FluoZin-2 fluorescence; AID 1456; 190,000 tested, 2.2% active;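 active = thallium flux slope and its plate-corrected score both differing from the plate sample mean at a set confidence after two filtering rounds, in either direction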;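 also: slope of fluorescence scaled to starting intensity during 10 to 20 s after thallium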
SKKanGAS inh = SKKanGAS growth inhibition; S. pyogenes SKKanGAS, kanamycin growth, BacTiter-Glo, 6 h; inhibition, % at 7.5 µM; 300,000 tested, 1.3% active;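 active = mean replicate score, as percent of positive control median, at least 50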;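 also: strain carries kanamycin resistance gene driven by streptokinase promoter and grows in 40 µg/ml kanamycin; loss of luminescence reflects streptokinase promoter inhibition or plain growth inhibition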
Rad51 HR inh = Rad51 (human) homologous recombination inhibition; Q06609; hRad51 DNA strand exchange, fluorescence dequenching; inhibition, % at 10 µM; 200,000 tested, 0.085% active; AID 1385;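 active = inhibition above 40% at the single screening dose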
Target sequence (Q06609 whole entry, looked up): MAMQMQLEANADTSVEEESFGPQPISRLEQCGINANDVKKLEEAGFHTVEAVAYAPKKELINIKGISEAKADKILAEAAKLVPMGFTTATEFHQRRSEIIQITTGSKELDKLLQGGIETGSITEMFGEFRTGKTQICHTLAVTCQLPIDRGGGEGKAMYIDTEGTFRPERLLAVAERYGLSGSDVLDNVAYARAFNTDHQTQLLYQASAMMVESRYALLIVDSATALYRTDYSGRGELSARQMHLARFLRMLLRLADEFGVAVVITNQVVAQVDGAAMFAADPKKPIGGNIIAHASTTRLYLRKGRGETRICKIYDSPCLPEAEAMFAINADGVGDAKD
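System: hRad51 filaments on single-stranded DNA; reagent: Fluorescein- and BHQ1-tagged 47-mer duplex; compound dosing: one concentration, 10 µM final; timing: filaments 15 min 37 °C, then compound 30 min; measured by: fluorescein emission 520 nm, excitation 485 nm; benchmarks: per-plate controls and blanks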
Autophagy HCS = alters autophagy in cells | MEF GFP-LC3 puncta imaging; test concentration mostly 10 µM | calls only at 10 µM (by protocol) | 190,000 tested, 0.98% active | AID 463193;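 active = percentage of spot-positive cells more than 3 SD above its plate mean, without a fluorescence outlier flag or 80% toxicity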
Hits are given with their value; . = inactive; / = no result given; + = active, no number. Shown are actives, neighbours in structure and some others; about 4.2% of the full set was active somewhere.

SMILES	WT yeast gro inh	Ins promoter up	Cl transport mod	SKKanGAS inh	Rad51 HR inh	Autophagy HCS
CSCc1cc(N2CCOCC2)nc(SCc2ccc(Cl)c(Cl)c2)n1	62	.	.	.	.	.
O=C(CSc1ncnc2sc3c(c12)CCCCC3)NCc1ccco1	.	.	/	.	.	+
CSCCNC(=O)Nc1c(-c2c(Cl)cccc2Cl)noc1C	/	.	/	.	.	/
COc1cccc(C(=O)NC(=S)Nc2ccc(Cl)cc2C(=O)O)c1	/	.	.	.	.	/
O=C(Nc1scc(-c2ccccc2)c1C(=O)O)c1ccccc1F	/	/	/	.	/	/
O=C(c1ccco1)N1CCN(c2ccc(N3CCCCC3)nn2)CC1	/	/	/	.	/	/
CCOc1c(C)cnc2c1c(=O)n(Cc1cccc(Cl)c1)c(=O)n2C	/	/	/	.	/	/
Cc1nn(Cc2ccccc2Cl)c2sc(C(=O)Nc3ccccc3N3CCOCC3)cc12	.	.	.	60	.	.
OC[C@@H](O)[C@H](O)C(/C=N/Nc1ccccc1)=N\Nc1ccccc1	/	.	.	.	.	/
COc1ccccc1C(=O)C1CCCN(C(=O)CN2CCCCC2=O)C1 (stereo not drawn)	.	.	/	.	/	.
Cc1cc(C)c(NC(=S)N(C)C)c(C)c1	/	.	.	.	.	/
CCOC(=O)c1sc(CS(=O)(=O)c2ccc(Cl)cc2)nc1C	/	.	.	.	/	/
CCOC(=O)N1CCN(C(=O)c2ccc(CS(=O)c3ccccc3)o2)CC1 (stereo not drawn)	/	/	/	.	/	/
COC(=O)c1ccc2c(=O)[nH]c(CSc3nc(-c4ccc(F)cc4)cs3)nc2c1	.	.	.	.	/	.
CCCCN(C)CCNC(=O)c1nn(-c2ccc(OC)cc2)c(=O)c2c1c1ccccc1n2C	.	/	.	.	/	+
Cc1ccc(C2CC2c2n[nH]c(=S)n2-c2ccc(C)cc2)cc1 (stereo not drawn)	.	/	21	.	.	.
C=CCn1c(=O)[nH]c2cc(C(=O)N3CC=C(c4ccccc4)CC3)ccc2c1=O	.	.	.	.	.	.
Cc1nnc(SCc2ccc(Cl)c(Cl)c2)s1	.	.	/	.	/	.
Cn1c(Sc2ccc(Cl)cc2)c(C=O)c2ccccc21	.	.	/	.	.	.
CCOc1cc(/C=N\Nc2ccc([N+](=O)[O-])cc2)ccc1OCC(=O)Nc1ccc(C)c(C)c1	.	/	/	.	.	+
Cc1nn(Cc2ccc(Cl)cc2Cl)c(C)c1NC(=O)NC12CC3CC(CC(C3)C1)C2	68	/	.	51	.	.
COc1ccc(C(=O)NC(=S)N2CCOCC2)cc1Br	/	/	/	.	/	/
CCc1cc(C(=O)N2CCCC(Nc3ccc(F)c(F)c3)C2)n(C)n1 (stereo not drawn)	/	/	/	.	/	/
COc1ccc(C)cc1NC(=O)c1ccccc1NS(=O)(=O)c1ccc(Cl)s1	84.1	.	-3.59	.	.	.
CC(C)c1c(C(=O)N/N=C/c2cccc(OCc3ccccc3)c2)nnn1-c1nonc1N	/	/	/	80.9	/	/
SMILES	WT yeast gro inh	Ins promoter up	Cl transport mod	SKKanGAS inh	Rad51 HR inh	Autophagy HCS
Cc1ccc(-c2nc(CSc3nc4ccccc4c(=O)n3CCO)cs2)cc1	60.3	.	.	.	.	.
COCc1cc(C)n(CC(=O)Nc2cc(C)cc(C)c2)c(=O)c1C#N	.	.	.	.	/	.
COc1ccc(-c2c(C#N)sc(C(N)=O)c2-c2ccc(OC)cc2)cc1	/	.	.	.	.	/
O=C(/C=C/c1ccc(Cl)cc1Cl)NCCSc1ccccc1	64	.	.	.	.	.
Cc1cc(NC(=O)c2ccccc2)n(-c2nc3ccccc3[nH]2)n1	.	.	.	.	.	+
O=C(c1ccccc1)c1c[nH]c2ccccc12	/	/	/	.	/	/
COc1ccc(OCC(=O)N2c3ccc(C)cc3C3CN(C)CCC32)cc1 (stereo not drawn)	.	.	.	.	.	.
C=CCN1C(=O)C2(OCCCO2)c2cc(Cl)ccc21	/	/	/	.	/	/
CC(C)(C)NC(=O)NC(=O)COC(=O)Cc1coc2ccc3ccccc3c12	70.2	.	.	.	/	.
Cc1ccc(NC(=O)c2ccccc2NS(=O)(=O)c2ccc(Cl)s2)cc1S(=O)(=O)N1CCOCC1	.	.	-4.22	.	/	.
Cc1cccc(OCCCCc2c(C)n[nH]c2C)c1C	.	.	/	99	.	.
CC(C)[C@H](NC(=O)[C@@H]1Cc2ccccc2CN1C(=O)OC(C)(C)C)C(=O)NCc1ccco1	/	/	/	.	/	/
Cc1cc(-c2cccs2)c2c(N)c(C(=O)c3ccc4c(c3)OCO4)sc2n1	.	4.7	.	.	.	+
O=C1CC(SCc2nc3ccccc3[nH]2)C(=O)N1c1cccc(F)c1 (stereo not drawn)	76	.	.	.	/	.
O=C(OCC1OC2OC3(CCCCC3)OC2C2OC3(CCCCC3)OC12)c1ccccc1 (stereo not drawn)	73.7	/	.	.	.	.
COc1ccc(/C=N/NC(=O)c2cc3c(OC)ccc(OC)c3[nH]2)cc1O	/	/	/	.	/	/
CCCSC(=S)c1c(C)[nH]n(-c2ccccc2)c1=O	/	/	/	89	.	/
